A selection: hits, their analogues and other compounds. The true share with any hit is near 3.1%.
KCNQ1 pot: human KCNQ1 channel potentiation or activation; P51787; CHO-K1 KCNQ1, thallium flux FluxOR fluorescence; stronger effect = higher value; B-score at 10 µM; actives 0.35% (n = 310,000);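 active = fluorescence ratio B-score, a plate-corrected score, at least three library SD, with initial intensity B-score within 5 SD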
Target sequence (P51787 whole entry, looked up): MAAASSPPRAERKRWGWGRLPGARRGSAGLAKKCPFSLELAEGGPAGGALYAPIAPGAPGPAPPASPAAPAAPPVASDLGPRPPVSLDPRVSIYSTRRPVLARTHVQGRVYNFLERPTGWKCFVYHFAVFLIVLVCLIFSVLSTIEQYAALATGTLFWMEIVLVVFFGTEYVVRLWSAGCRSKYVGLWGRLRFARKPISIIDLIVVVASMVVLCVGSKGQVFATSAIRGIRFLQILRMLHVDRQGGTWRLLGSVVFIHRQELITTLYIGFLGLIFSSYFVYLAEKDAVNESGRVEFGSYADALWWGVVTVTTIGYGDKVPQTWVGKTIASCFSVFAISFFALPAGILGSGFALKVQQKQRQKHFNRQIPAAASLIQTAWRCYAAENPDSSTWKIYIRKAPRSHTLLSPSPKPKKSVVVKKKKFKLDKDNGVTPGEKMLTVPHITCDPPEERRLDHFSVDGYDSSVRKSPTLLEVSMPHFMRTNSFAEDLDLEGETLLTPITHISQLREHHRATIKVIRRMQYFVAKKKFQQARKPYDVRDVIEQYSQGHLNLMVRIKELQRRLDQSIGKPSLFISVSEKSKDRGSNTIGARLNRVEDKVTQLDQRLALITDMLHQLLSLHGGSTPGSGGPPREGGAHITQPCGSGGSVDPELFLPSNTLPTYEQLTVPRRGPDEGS
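Schedule – 37 °C overnight plating, 90-min dark dye load, 20-min compound pretreatment · System – stable KCNQ1 CHO-K1 line · Probe or stimulus – thallium- and potassium-containing depolarizing buffer · Measured by – kinetic FluxOR fluorescence, 10 s baseline plus 110 s post-stimulus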
KCNK3 inh: human KCNK3 channel inhibition, primary screen; CHO-KCNK3 thallium flux, FluxOR fluorescence; stronger effect = lower value; B-score at 10 µM; actives 0.84% (n = 340,000); AID 602410;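 active = B-score under library mean minus 4 SD, starting fluorescence ratio at most library mean plus 5 SD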;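 note: more negative B-score means stronger inhibition of thallium flux through KCNK3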
KCNK9 block: human KCNK9 channel inhibition; HEK293 KCNK9, FluxOR thallium flux fluorescence; stronger effect = lower value; actives 1.2% (n = 310,000); B-score at 10 µM;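 active = ratio B-score over 3 SD below the library mean, with starting fluorescence within 5 SD of its mean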;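 note: negative B-score means less thallium flux so channel inhibition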
hERG protect: shields human hERG channel from block by proarrhythmic agents | Q12809 | CHO-hERG, FluxOR thallium flux, dofetilide IC70 present | activation (rescue from dofetilide block), less the hit threshold, % at 10 µM | actives 0.51% (n = 310,000);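 active = activation above the mean of controls blocked by dofetilide plus 5 SD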;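 note: thallium influx through hERG after potassium depolarization seen as dye fluorescence rise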
KCNQ1 inh: inhibitors of human KCNQ1 potassium channel. P51787. CHO-K1 KCNQ1, FluxOR thallium flux fluorescence; stronger effect = higher value. B-score at 10 µM. actives 1.3% (n = 310,000);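 active = compounds whose thallium flux B-score, printed positive for inhibition, exceeds three library SD while starting fluorescence stays within three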;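 note: channel opened by potassium depolarization with thallium stimulus after 20 min compound exposure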
KCNK9 block conf: human KCNK9 inhibitor confirmation. shares compounds with KCNK9 block. HEK293 KCNK9 cells, FluxOR thallium flux fluorescence. AID 492992. actives 43% (n = 4,900). inhibition, % at 10 µM;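 active = thallium signal inhibited by more than 5 SD of the compound-free buffer control wells, on both duplicate plates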;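 note: 0% = assay buffer control wells without compound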
Kir21 sel: tests whether KCNK9 modulators also affect mouse Kir2.1 | actives 4% (n = 4,900) | Kir2.1 cells, FluxOR thallium flux fluorescence | shares compounds with KCNK9 block | inhibition, % at 10 µM;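 active = thallium signal drop more than 5 SD beyond the mean of the no-compound control wells, seen in both duplicate plates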;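 note: signal is fluorescence rise after thallium addition divided by baseline fluorescence; plate controls were assay buffer only for no effect and full block by chlorpromazine control for full effect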
HEK293 Tl ctr: second counter-screen for KCNK9 modulators: effect in non-induced cells; shares compounds with KCNK9 block; non-induced KCNK9-HEK293, FluxOR thallium flux; inhibition, % at 10 µM; actives 40% (n = 4,900); AID 492997;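 active = thallium signal drop beyond 5 SD of the untreated control mean, on both duplicate plates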;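 note: plate controls were buffer only IC0 wells for no effect and SID17386958 at its maximal inhibitory level for full effect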
* marks the source's active call; other numbers are inactive results; i = inactive; · = no result shown.

SMILES	KCNQ1 pot	KCNK3 inh	KCNK9 block	hERG protect	KCNQ1 inh	KCNK9 block conf	Kir21 sel	HEK293 Tl ctr
CCn1nc(C)c(CNC(=O)c2ccc(OC3CCN(Cc4ccccn4)CC3)cc2)c1C	i	i	i	-10.7	i	·	·	·
COc1ccc(/C=N/NC(=O)CNC(=O)c2ccncc2)cc1	i	i	i	-4.9	i	·	·	·
CC(C)N(Cc1ccccc1)S(=O)(=O)c1cccs1	i	-11.4*	-8.5*	-2.6	i	40.0%*	i	37.0%*
O=C(CSc1nc2cc(Cl)ccc2o1)NC1CC1	·	i	·	·	·	·	·	·
CSc1ccc(C(=O)C2CCCN(C(=O)c3ccc4c(c3)OCO4)C2)cc1 (centres undefined)	i	i	i	-4.5	i	i	i	i
COc1cccc(CN2CCCC(C(=O)Nc3ccc(-c4cscn4)cc3)C2)c1 (centres undefined)	i	i	i	-6.3	i	·	·	·
CCSC(=Nc1ccccc1)Nc1ccccc1	i	i	i	-7.4	i	·	·	·
CCCCCCn1nc(C(=O)Nc2nc3c(s2)CCCC3)c2ccccc2c1=O	i	i	-13*	-8.3	i	58.5%*	i	i
CCOP(=O)(OCC)c1nc(-c2ccccc2)oc1NCc1ccccc1	i	i	i	-19.0	i	·	·	·
CCCCCC(O)(c1ccccc1)C(CN1CCOCC1)c1ccccc1 (centres undefined)	i	i	i	-1.0	i	·	·	·
CCS(=O)(=O)c1nc(S(=O)(=O)c2ccc(Cl)cc2)c(N2CCc3ccccc3C2)s1	i	i	i	-9.8	i	·	·	·
CSc1cccc(NC(=O)CSc2ncccc2C(=O)Oc2cccc([N+](=O)[O-])c2)c1	i	i	i	-5.9	i	·	·	·
CCN1C(=O)C(CC(=O)Nc2ccc(F)cc2)N(Cc2ccco2)C1=S (centres undefined)	i	i	i	-10.4	i	·	·	·
CC1(C)CC(=O)C=C(c2cccc(Br)c2)C1	·	i	·	·	·	·	·	·
CC(=O)c1c(C)[nH]c(C(=O)Nc2nc(-c3ccc(Cl)cc3)cs2)c1C	i	i	i	-25.0	i	·	·	·
O=S(=O)(Cc1cc(Sc2ccc(Cl)cc2)nc(-c2ccccc2)n1)c1ccccc1	i	i	-8.46*	-10.1	i	i	i	32.0%*
OC(CSc1ccccc1Cl)CN1CCN(c2ccccc2F)CC1 (centres undefined)	i	i	i	-16.8	i	i	i	i
CC(C)NC(=S)Nc1c(N)[nH]c(=O)[nH]c1=O	i	i	i	-12.8	i	·	·	·
CCN(CC)C(=O)c1ccc(COc2ccccc2Cl)o1	i	i	i	-4.1	i	·	·	·
O=C(c1ccc(Cl)cc1)C1CCN(C(=O)C2CC2)CC1	i	i	i	-10.7	i	·	·	·
COc1ccccc1N1CCN(C(C)C(=O)N2CC(C)OC(C)C2)CC1 (centres undefined)	i	i	i	-14.3	i	·	·	·
C=CCn1c(C)c(C(C)=O)c(N2CCN(C(c3ccccc3)c3ccccc3)CC2)nc1=S	i	i	-8.15*	-23.9	i	37.0%*	i	i
O=C(COc1ccc2c(c1)CCC2)Nc1ccccn1	i	i	i	-11.1	i	·	·	·
Cc1ccc(-n2c(=S)[nH]c3sc4c(c3c2=O)CCc2ccccc2-4)cc1	i	i	i	-5.8	i	·	·	·
COC(=O)Cn1c(=O)c2c(nc3n2CCCN3Cc2ccccc2)n(C)c1=O	i	i	i	-2.3	i	·	·	·
SMILES	KCNQ1 pot	KCNK3 inh	KCNK9 block	hERG protect	KCNQ1 inh	KCNK9 block conf	Kir21 sel	HEK293 Tl ctr
CCS(=O)(=O)N1CCCC(C(=O)NCCCOC(C)C)C1 (centres undefined)	i	i	i	-0.1	i	·	·	·
CC(=O)c1c(C)nc2ccc(Br)cc2c1-c1ccccc1	i	i	i	-13.6	i	·	·	·
COc1ccc(C(=O)C2CCCN(S(=O)(=O)c3ccccc3F)C2)c(C)c1 (centres undefined)	i	i	i	-9.5	i	·	·	·
O=C(NCC(c1ccco1)N1CCc2ccccc2C1)c1ccc(Br)cc1 (centres undefined)	i	i	i	-9.7	i	i	i	35.0%*
Cc1ccc(CSc2nc3ccccc3c(=O)n2CCCC(=O)NCc2ccco2)cc1	i	i	i	-5.0	i	·	·	·
COc1ccc(C2CC(=O)N3CN(Cc4ccco4)CSC3=C2C#N)cc1 (centres undefined)	i	i	i	-4.1	i	·	·	·
Cc1nn(Cc2cccc(C(=O)NC(C)c3ccc(C(C)(C)C)cc3)c2)c(C)c1[N+](=O)[O-] (centres undefined)	i	i	i	-10.0	i	·	·	·
COC(=O)CSc1ncnc2c(C)csc12	i	i	i	-6.2	i	·	·	·
CC(C)(C)N1C(=O)[C@H]2[C@@H](c3ccc(Br)cc3)N3C(=O)N(c4cccc(Cl)c4)C(=O)[C@@]3(Cc3ccccc3)[C@H]2C1=O	i	i	-8.44*	-5.4	i	i	i	26.0%*
CC(=O)c1cccc(NC(=O)Cn2cnc(S(=O)(=O)N3CCC(C)CC3)c2)c1	i	i	i	-5.5	i	·	·	·
CCN(CC)CC(O)COCCC12CC3CC(CC(C3)C1)C2 (centres undefined)	i	i	i	4.3	i	·	·	·
c1ccc(-c2nc(NCCCn3ccnc3)c3oc4ccccc4c3n2)cc1	i	i	i	-33.1	i	·	·	·
O=C(N/N=C/c1cccs1)c1cccc(NC(=O)c2ccccc2Cl)c1	i	i	-9.38*	-18.9	i	i	i	i
O=C(COc1cc(F)ccc1[N+](=O)[O-])Nc1cccc(S(=O)(=O)NC2=NCCC2)c1	·	i	·	·	·	·	·	·
COc1cccc(Cn2cnc3c(NS(=O)(=O)c4cc(Cl)ccc4Cl)c(C)c(C)cc32)c1	i	-9.48*	-15.5*	-1.0	i	64.0%*	i	i
COc1ccc(C(=O)/C(=C/O)N=Nc2ccc(F)cc2)cc1	i	i	-12*	-11.9	i	i	i	i
O=C(CC(c1ccccc1)c1cc(Br)ccc1O)NCc1ccco1 (centres undefined)	i	-11.3*	-10.9*	-17.1	i	48.0%*	i	i
CC1CN(S(=O)(=O)c2ccc(C(=O)Nc3nnc(-c4ccc5c(c4)CCCC5)o3)cc2)CC(C)O1 (centres undefined)	i	i	i	-9.2	i	i	i	i
